Results taken from ChEMBL document CHEMBL4390654, “Microwave-assisted solid-phase synthesis of antisense acpP peptide nucleic acid-peptide conjugates active against colistin- and tigecycline-resistant E. coli and K. pneumoniae” (Eur J Med Chem, 2019).

Tests used:
Escherichia coli [1] = assay: Antibacterial activity against multi-drug resistant Escherichia coli NMI 3548/14 assessed as reduction in microbial growth incubated for 20 hrs; format: functional
In short: (§1)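 Broth microdilution MIC (modified Hancock protocol) in non-binding polystyrene plates. Inoculum ~2 × 10^5 CFU/mL in Mueller-Hinton broth with Mg²⁺ and Ca²⁺ at 4 mg/L each. Compounds dissolved in water, diluted in 0.01% acetic acid/0.2% BSA (final), added as 10× stocks. Covered plates incubated 20 h at 35 °C (± 2 °C) with 220 rpm circular shaking before MIC read.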

[2] = Hemolytic activity against RBC (unknown origin) at 100 uM; format: ADME, cell-based, Erythrocyte; settings: red blood cells (erythrocytes); read-out: Activity
Escherichia coli [3] = assay: Antibacterial activity against Escherichia coli ATCC 25922 assessed as reduction in microbial growth incubated for 20 hrs; format: functional; in short: as §1
Escherichia coli [4] = assay: Antibacterial activity against NDM-5 producing multi-drug resistant Escherichia coli NMI 636/15 ST405 assessed as reduction in microbial growth incubated for 20 hrs; format: functional; settings: NMI 636/15 ST405, 20 h; in short: as §1
Pseudomonas aeruginosa [5] = assay: Antibacterial activity against Pseudomonas aeruginosa PAO1 assessed as reduction in microbial growth incubated for 20 hrs; format: functional
In short: (§2)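 Broth microdilution MIC after a modified Hancock protocol for cationic peptides, in non-binding polystyrene plates. Inoculum ~2 × 10^5 CFU/mL in Mueller-Hinton broth with Mg²⁺ and Ca²⁺ at 4 mg/L each. Compounds dissolved in water, diluted in 0.01% acetic acid, 0.2% BSA (final), added as 10× aliquots. Covered plates incubated 20 h at 35 °C (± 2 °C) with shaking at 220 rpm. MIC read as lowest inhibiting concentration.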

Escherichia coli [6] = assay: Antibacterial activity against NDM-1 producing multi-drug resistant Escherichia coli NMI 5428/11 ST410 assessed as reduction in microbial growth incubated for 20 hrs; format: functional; settings: NMI 5428/11 ST410, 20 h; in short: as §1
Klebsiella pneumoniae [7] = assay: Antibacterial activity against Klebsiella pneumoniae ATCC 13883 assessed as reduction in microbial growth incubated for 20 hrs; format: functional; in short: as §2
Escherichia coli [8] = assay: Antibacterial activity against NDM-1 producing multi-drug resistant Escherichia coli NMI 3371/16 ST101 assessed as reduction in microbial growth incubated for 20 hrs; format: functional; settings: NMI 3371/16 ST101, 20 h; in short: as §1
Acinetobacter baumannii [9] = assay: Antibacterial activity against Acinetobacter baumannii NMI 3658/17 assessed as reduction in microbial growth incubated 20 hrs; format: functional; in short: as §2
Pseudomonas aeruginosa [10] = assay: Antibacterial activity against Pseudomonas aeruginosa ATCC 27853 assessed as reduction in microbial growth incubated for 20 hrs; format: functional; in short: as §2
Klebsiella pneumoniae [11] = assay: Antibacterial activity against multi-drug resistant Klebsiella pneumoniae NMI 3081/09 assessed as reduction in microbial growth incubated for 20 hrs; format: functional; in short: as §1
[12] = Ratio of MIC for Escherichia coli ATCC 25922 to MIC against Escherichia coli NMI 3898/15; format: functional
Acinetobacter baumannii [13] = assay: Antibacterial activity against Acinetobacter baumannii ATCC 19606 assessed as reduction in microbial growth incubated for 20 hrs; format: functional; in short: as §2
[14] = Ratio of MIC for Escherichia coli lacking functional SbmA to MIC for Escherichia coli ATCC 25922
Pseudomonas aeruginosa [15] = assay: Antibacterial activity against multi-drug resistant Pseudomonas aeruginosa NMI 506/17 assessed as reduction in microbial growth incubated for 20 hrs; format: functional; in short: as §1
Klebsiella pneumoniae [16] = assay: Antibacterial activity against multi-drug resistant Klebsiella pneumoniae NMI 2697/14 assessed as reduction in microbial growth incubated for 20 hrs; format: functional; in short: as §1
Escherichia coli [17] = assay: Antibacterial activity against Escherichia coli lacking a functional SbmA assessed as reduction in microbial growth incubated for 20 hrs; in short: as §2
Staphylococcus aureus = assay: Antibacterial activity against Staphylococcus aureus ATCC 29213 assessed as reduction in microbial growth incubated for 20 hrs; format: functional; in short: as §2
Escherichia coli [18] = assay: Antibacterial activity against multi-drug resistant Escherichia coli NMI 3898/15 assessed as reduction in microbial growth incubated for 20 hrs; format: functional; in short: as §1
[19] = Ratio of MIC for Escherichia coli ATCC 25922 to MIC for Klebsiella pneumoniae ATCC 13883; format: functional
[20] = ATCC 19606 = CIP 70.34 = JCM 6841, 20 h

| Compound | MIC (Escherichia coli [1]; NMI 3548/14, 20 h) [µg/mL] | hemolysis at 100 µM [2] [%] | MIC (Escherichia coli [3]; ATCC 25922, 20 h) [µg/mL] | MIC (Escherichia coli [4]) [µg/mL] | MIC (Pseudomonas aeruginosa [5]; PAO1, 20 h) [µg/mL] | MIC (Escherichia coli [6]) [µg/mL] | MIC (Klebsiella pneumoniae [7]; ATCC 13883, 20 h) [µg/mL] | MIC (Escherichia coli [8]) [µg/mL] | MIC (Acinetobacter baumannii [9]; NMI 3658/17, 20 h) [µg/mL] | MIC (Pseudomonas aeruginosa [10]; ATCC 27853, 20 h) [µg/mL] | MIC (Klebsiella pneumoniae [11]; NMI 3081/09, 20 h) [µg/mL] | Ratio [12] | MIC (Acinetobacter baumannii [13]; [20]) [µg/mL] | Ratio [14] | MIC (Pseudomonas aeruginosa [15]; NMI 506/17, 20 h) [µg/mL] | MIC (Klebsiella pneumoniae [16]; NMI 2697/14, 20 h) [µg/mL] | MIC (Escherichia coli [17]) [µg/mL] | MIC (Staphylococcus aureus; ATCC 29213, 20 h) [µg/mL] | MIC (Escherichia coli [18]; NMI 3898/15, 20 h) [µg/mL] | other results |
| --- | --- | --- | --- | --- | --- | --- | --- | --- | --- | --- | --- | --- | --- | --- | --- | --- | --- | --- | --- | --- |
| CC[C@H](C)[C@H](NC(=O)[C@@H]1CCCN1C(=O)[C@H](CCCNC(=N)N)NC(=O)[C@@H]1CCCN1C(=O)[C@H](Cc1cnc[nH]1)NC(=O)[C@H](CO)NC(=O)[C@@H](NC(=O)[C@@H]1CCCN1C(=O)[C@H](CCCNC(=N)N)NC(=O)[C@@H]1CCCN1C(=O)[C@H](CO)NC(=O)[C@H](Cc1ccc(O)cc1)NC(=O)[C@@H]1CCCN1C(=O)[C@H](CCCNC(=N)N)NC(=O)[C@@H]1CCCN1C(=O)[C@H](CCCNC(=N)N)NC(=O)CCCCCNC(=O)[C@@H](N)CCCNC(=N)N)[C@@H](C)O)C(=O)N[C@@H](CCCNC(=N)N)C(=O)N[C@H](C(=O)N[C@@H](CS)C(=O)N[C@H](C(=O)N[C@@H](CS)C(=O)N[C@@H](C)C(=O)N[C@H](C(=O)N[C@@H](C)C(=O)N[C@@H](CS)C(=O)N[C@H](C(=O)N[C@@H](CS)C(=O)N[C@H](C(N)=O)[C@@H](C)O)[C@@H](C)O)[C@@H](C)O)[C@@H](C)O)C(C)C | 1 to 2 | < 1 | 4 | 1 | > 64 | 1 | 2 to 4 | 0.5 | 32 | > 64 | 8 | 2 to 8 | 64 | > 16 | > 64 | 32 | > 64 | > 64 | 4 |  |
| CC[C@@H](C)[C@@H](NC(=O)[C@@H](CCCCN)NC(=O)[C@@H]([C@H](C)CC)N(C(=O)[C@@H](CCCNC(=N)N)NC(=O)CCCCCNC(=O)[C@H](N)CCCNC(=N)N)C(=O)[C@@H](CCCNC(=N)N)NC(=O)CCCCCNC(=O)[C@H](N)CCCNC(=N)N)C(=O)N[C@H](CC(C)C)C(=O)N[C@H](Cc1ccccc1)C(=O)N[C@H](CCC(N)=O)C(=O)N[C@H](CC(N)=O)C(=O)N[C@H](CCCNC(=N)N)C(=O)N[C@H](CCCNC(=N)N)C(=O)N[C@H](CCSC)C(=O)N[C@H](CCCCN)C(=O)N[C@H](Cc1c[nH]c2ccccc12)C(=O)N[C@H](CCCCN)C(=O)N[C@H](CCCCN)C(N)=O | 1 | < 1 | 2 to 4 | 2 | 1 | 1 to 2 | 4 | 2 | 2 | 2 | 16 |  | 2 |  | 4 | 16 | 2 | 2 to 4 | 2 |  |
| CC[C@H](C)[C@H](NC(=O)[C@@H]1CCCN1C(=O)[C@H](CCCNC(=N)N)NC(=O)[C@@H]1CCCN1C(=O)[C@H](Cc1cnc[nH]1)NC(=O)[C@H](CO)NC(=O)[C@@H](NC(=O)[C@@H]1CCCN1C(=O)[C@H](CCCNC(=N)N)NC(=O)[C@@H]1CCCN1C(=O)[C@H](CO)NC(=O)[C@H](Cc1ccc(O)cc1)NC(=O)[C@@H]1CCCN1C(=O)[C@H](CCCNC(=N)N)NC(=O)[C@@H]1CCCN1C(=O)[C@H](CCCNC(=N)N)NC(=O)CCCCCNC(=O)[C@@H](N)CCCNC(=N)N)[C@@H](C)O)C(=O)N[C@@H](CCCNC(=N)N)C(=O)N[C@H](C(=O)N[C@@H](CSC1CC(=O)N(CCC(=O)NCCOCCOC(=O)N[C@@H](CS)C(=O)N[C@H](C(=O)N[C@@H](CS)C(=O)N[C@@H](C)C(=O)N[C@H](C(=O)N[C@@H](C)C(=O)N[C@@H](CS)C(=O)N[C@H](C(=O)N[C@@H](CS)C(=O)N[C@H](C(N)=O)[C@@H](C)O)[C@@H](C)O)[C@@H](C)O)[C@@H](C)O)C1=O)C(N)=O)C(C)C (some centres undefined) | 2 to 8 | < 1 | 16 |  | > 64 |  | 4 to 8 |  |  |  | 64 | 2 to 8 | > 64 |  |  | 32 to 64 | > 64 | > 64 | 8 to 32 | Ratio [19]: 2 to 4 |
| CC[C@@H](C)[C@@H](NC(=O)[C@H]1CCCN1C(=O)[C@@H](CCCNC(=N)N)NC(=O)[C@H]1CCCN1C(=O)[C@@H](Cc1cnc[nH]1)NC(=O)[C@@H](CO)NC(=O)[C@H](NC(=O)[C@H]1CCCN1C(=O)[C@@H](CCCNC(=N)N)NC(=O)[C@H]1CCCN1C(=O)[C@@H](CO)NC(=O)[C@@H](Cc1ccc(O)cc1)NC(=O)[C@H]1CCCN1C(=O)[C@@H](CCCNC(=N)N)NC(=O)[C@H]1CCCN1C(=O)[C@@H](CCCNC(=N)N)NC(=O)CCCCCNC(=O)[C@H](N)CCCNC(=N)N)[C@H](C)O)C(=O)N[C@H](CCCNC(=N)N)C(=O)N[C@@H](C(=O)N[C@H](CS)C(=O)N[C@@H](C(=O)N[C@H](CS)C(=O)N[C@H](C)C(=O)N[C@@H](C(=O)N[C@H](C)C(=O)N[C@H](CS)C(=O)N[C@@H](C(=O)N[C@@H](CS)C(=O)N[C@@H](C(N)=O)[C@H](C)O)[C@H](C)O)[C@H](C)O)[C@H](C)O)C(C)C | 64 | < 1 | > 64 |  | > 64 |  | 8 to 16 |  |  |  | > 64 |  | > 64 | > 16 |  | > 64 | > 64 | > 64 | > 64 |  |
| COLISTIN |  |  |  |  |  |  |  |  |  |  |  |  |  |  |  |  | 0.5 |  |  | MIC (Escherichia coli [1]): 4 µg/mL; MIC (Escherichia coli [3]): 0.125 to 0.5 µg/mL; MIC (Pseudomonas aeruginosa [5]): 0.5 µg/mL; MIC (Klebsiella pneumoniae [7]): 2 to 4 µg/mL; MIC (Acinetobacter baumannii [9]): > 16 µg/mL; MIC (Pseudomonas aeruginosa [10]): 0.25 µg/mL; MIC (Klebsiella pneumoniae [11]): 0.25 to 1 µg/mL; MIC (Acinetobacter baumannii [13]; ATCC 19606 = CIP 70.34 = JCM 6841): 0.25 µg/mL; MIC (Pseudomonas aeruginosa [15]): > 16 µg/mL; MIC (Klebsiella pneumoniae [16]): > 16 µg/mL; MIC (Staphylococcus aureus): > 16 µg/mL; MIC (Escherichia coli [18]): 2 to 4 µg/mL |
